For experiment [1], the target named is T1, Gastrin/cholecystokinin type B receptor (Rattus norvegicus, UniProt P30553).
T1 sequence (P30553 whole entry): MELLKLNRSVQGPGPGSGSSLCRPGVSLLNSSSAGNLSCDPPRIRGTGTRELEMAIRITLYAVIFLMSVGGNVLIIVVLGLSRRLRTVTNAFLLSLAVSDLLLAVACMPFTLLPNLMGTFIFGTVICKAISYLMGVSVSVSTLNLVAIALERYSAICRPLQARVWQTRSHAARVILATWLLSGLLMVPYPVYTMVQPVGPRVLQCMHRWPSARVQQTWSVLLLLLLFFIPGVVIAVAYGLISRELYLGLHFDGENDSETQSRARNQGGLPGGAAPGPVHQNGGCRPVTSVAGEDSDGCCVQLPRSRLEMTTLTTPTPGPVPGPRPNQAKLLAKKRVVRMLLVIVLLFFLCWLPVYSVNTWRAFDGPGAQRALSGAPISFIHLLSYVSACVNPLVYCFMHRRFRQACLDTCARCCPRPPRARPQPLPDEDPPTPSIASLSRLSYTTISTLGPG
The experiment in a line: Inhibition of 71 pM [125I]BH-(Thr,Nle)CCK-9 binding to rat cholecystokinin 2 receptor.

In experiment [2] the target is T2, Gastrin/cholecystokinin type B receptor (Homo sapiens, UniProt P32239).
T2 sequence (P32239 whole entry): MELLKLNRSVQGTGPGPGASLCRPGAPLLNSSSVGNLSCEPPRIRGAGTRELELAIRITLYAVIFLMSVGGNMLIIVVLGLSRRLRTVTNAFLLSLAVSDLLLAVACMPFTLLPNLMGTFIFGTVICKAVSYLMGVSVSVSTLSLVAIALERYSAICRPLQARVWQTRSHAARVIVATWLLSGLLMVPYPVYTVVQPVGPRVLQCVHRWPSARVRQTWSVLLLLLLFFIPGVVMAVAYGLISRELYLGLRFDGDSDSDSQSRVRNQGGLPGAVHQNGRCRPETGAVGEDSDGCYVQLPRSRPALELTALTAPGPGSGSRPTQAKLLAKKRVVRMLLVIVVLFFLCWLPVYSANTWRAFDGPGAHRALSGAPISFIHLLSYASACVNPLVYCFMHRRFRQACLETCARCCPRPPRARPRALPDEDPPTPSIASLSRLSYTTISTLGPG
The experiment in a line: Inhibition of CCK binding to Cos-7 cells expressing human cholecystokinin 2 receptor. Format: cell-based. A digest of the protocol:
(§1)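 COS-7 cells were grown in DMEM with 5% FCS and transiently transfected by DEAE-dextran with 2 µg/plate of human CCK1R or CCK2R cDNA (from pancreas or gallbladder). About 24 h after replating, cells were incubated 60 min at 37 °C in DMEM with 0.1% BSA and 71 pM [125I]BH-(Thr,Nle)CCK-9 plus competitor. Nonspecific binding used 1 µM. IC50 given as mean ± SEM, 3–6 experiments.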

For experiment [3], the target named is T3, Cholecystokinin receptor type A (Homo sapiens, UniProt P32238).
T3 sequence (P32238 whole entry): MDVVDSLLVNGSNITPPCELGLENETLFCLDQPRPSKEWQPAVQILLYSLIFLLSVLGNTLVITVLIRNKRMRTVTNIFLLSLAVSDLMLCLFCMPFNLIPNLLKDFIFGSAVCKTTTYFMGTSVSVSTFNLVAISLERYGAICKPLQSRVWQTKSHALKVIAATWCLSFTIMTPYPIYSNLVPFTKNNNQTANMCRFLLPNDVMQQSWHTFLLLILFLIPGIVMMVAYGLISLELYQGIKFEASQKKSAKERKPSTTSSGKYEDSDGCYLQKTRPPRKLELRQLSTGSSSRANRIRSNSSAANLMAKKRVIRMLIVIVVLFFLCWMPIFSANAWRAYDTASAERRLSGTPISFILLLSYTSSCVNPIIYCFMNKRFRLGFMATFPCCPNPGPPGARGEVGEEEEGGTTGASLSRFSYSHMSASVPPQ
The experiment in a line: Inhibition of CCK binding to Cos-7 cells expressing human cholecystokinin 1 receptor. In kind it is cell-based. A digest of the protocol: as §1

In experiment [4] the target is T3, Cholecystokinin receptor type A. The experiment in a line: Inhibition of CCK-Induced inositol phosphate production in Cos-7 cells expressing human CCK1R. In kind it is functional, cell-based.
The target of experiment [5] is Cholecystokinin receptor type A (Homo sapiens, UniProt P32238, R336M). Put plainly: Inhibition of CCK-Induced inositol phosphate in Cos-7 cells expressing mutant CCK1R (R336M). Format: functional, cell-based. The method, boiled down: (§2)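 Mutant human CCK1R cDNAs were made by site-directed mutagenesis in pRFENeo and sequence-verified. COS-7 cells were transfected by DEAE-dextran. Cells were [3H]inositol-labelled overnight, then LiCl-preincubated and incubated 60 min at 37 °C in pH 7.45 PI buffer with CCK and varying antagonist. Dowex-separated inositol phosphates were counted. IC50 given as mean ± SEM; Fmut = IC50(mutant)/IC50(wild type).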
Chain of Cholecystokinin receptor type A (Homo sapiens, UniProt P32238, R336M) (P32238 whole entry R336M): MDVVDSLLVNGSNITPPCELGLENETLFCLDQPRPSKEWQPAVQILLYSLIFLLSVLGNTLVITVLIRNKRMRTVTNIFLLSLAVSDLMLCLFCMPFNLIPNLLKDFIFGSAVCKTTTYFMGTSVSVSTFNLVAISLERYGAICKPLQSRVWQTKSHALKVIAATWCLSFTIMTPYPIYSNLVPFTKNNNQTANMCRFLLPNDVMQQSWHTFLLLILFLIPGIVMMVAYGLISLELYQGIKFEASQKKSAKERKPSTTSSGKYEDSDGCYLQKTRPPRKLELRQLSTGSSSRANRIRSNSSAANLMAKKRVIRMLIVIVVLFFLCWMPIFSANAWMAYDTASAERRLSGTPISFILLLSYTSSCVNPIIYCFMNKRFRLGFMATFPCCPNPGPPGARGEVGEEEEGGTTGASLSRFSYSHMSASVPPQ

For experiment [6], the target named is Cholecystokinin receptor type A (Homo sapiens, UniProt P32238, I329F). The experiment in a line: Inhibition of CCK-Induced inositol phosphate in Cos-7 cells expressing mutant CCK1R (I329F). Format: functional, cell-based. A digest of the protocol: as §2
Chain of Cholecystokinin receptor type A (Homo sapiens, UniProt P32238, I329F) (P32238 whole entry I329F): as the sequence (P32238 whole entry R336M) above, with I329F, M336R counted along it
In experiment [7] the target is Cholecystokinin receptor type A (Homo sapiens, UniProt P32238, S348A). Put plainly: Inhibition of CCK-Induced inositol phosphate in Cos-7 cells expressing mutant CCK1R (S348A). Format: functional, cell-based. The method, boiled down: as §2
Chain of Cholecystokinin receptor type A (Homo sapiens, UniProt P32238, S348A) (P32238 whole entry S348A): as the sequence (P32238 whole entry R336M) above, with M336R, S348A counted along it
In experiment [8] the test system is Cholecystokinin receptor type A (Homo sapiens), P32238 [UNDEFINED MUTATION].
The target of experiment [9] is Cholecystokinin receptor type A (Homo sapiens, UniProt P32238, R197M). The experiment in a line: Inhibition of CCK-Induced inositol phosphate in Cos-7 cells expressing mutant CCK1R (R197M). Format: functional, cell-based. The method, boiled down: as §2
Chain of Cholecystokinin receptor type A (Homo sapiens, UniProt P32238, R197M) (P32238 whole entry R197M): as the sequence (P32238 whole entry R336M) above, with R197M, M336R counted along it
The subject of experiment [10] is Cholecystokinin receptor type A (Homo sapiens), P32238 [UNDEFINED MUTATION]. This is another data set of the same source.
Experiment [11] shares this test system. This is another data set of the same source.
Experiment [12] shares this test system. This is another data set of the same source.
In experiment [13] the target is Cholecystokinin receptor type A (Homo sapiens, UniProt P32238, S342A). The experiment in a line: Inhibition of CCK-Induced inositol phosphate in Cos-7 cells expressing mutant CCK1R (S342A). Format: functional, cell-based. A digest of the protocol:
as §2

The subject of experiment [14] is Cholecystokinin receptor type A (Homo sapiens), P32238 [UNDEFINED MUTATION]. The source holds these as a separate data set.
Experiment [15] has as its target Cholecystokinin receptor type A (Homo sapiens, UniProt P32238, F107A). The experiment in a line: Inhibition of CCK-induced inositol phosphate in Cos-7 cells expressing mutant CCK1R (F107A). In kind it is functional, cell-based. The method, boiled down: as §2
In experiment [16] the target is T4, Cholecystokinin receptor type A (Rattus norvegicus, UniProt P30551).
T4 sequence (P30551 whole entry): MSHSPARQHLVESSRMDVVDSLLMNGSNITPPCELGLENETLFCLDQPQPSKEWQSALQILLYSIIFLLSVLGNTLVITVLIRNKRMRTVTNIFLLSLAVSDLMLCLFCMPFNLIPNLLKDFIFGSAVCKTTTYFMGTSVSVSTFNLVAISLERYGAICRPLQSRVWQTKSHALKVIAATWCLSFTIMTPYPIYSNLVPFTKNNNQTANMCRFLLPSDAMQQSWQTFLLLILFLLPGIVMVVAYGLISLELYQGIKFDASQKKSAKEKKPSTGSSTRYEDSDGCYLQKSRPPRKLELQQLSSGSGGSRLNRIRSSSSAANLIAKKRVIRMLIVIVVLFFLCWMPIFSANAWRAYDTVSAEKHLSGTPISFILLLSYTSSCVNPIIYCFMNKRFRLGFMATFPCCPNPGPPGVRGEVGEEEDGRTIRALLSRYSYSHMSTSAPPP
The experiment in a line: Inhibition of 71 pM [125I]BH-(Thr,Nle)CCK-9 binding to rat cholecystokinin 1 receptor.

Experiment [17] has as its target Cholecystokinin receptor type A (Homo sapiens, UniProt P32238, T117A). The experiment in a line: Inhibition of CCK-Induced inositol phosphate in Cos-7 cells expressing mutant CCK1R (T117A). Format: functional, cell-based. A digest of the protocol:
as §2

In experiment [18] the target is Cholecystokinin receptor type A (Homo sapiens, UniProt P32238, I329A). Put plainly: Inhibition of CCK-induced inositol phosphate in Cos-7 cells expressing mutant CCK1R (I329A). In kind it is functional, cell-based. The method, boiled down: as §2
Chain of Cholecystokinin receptor type A (Homo sapiens, UniProt P32238, I329A) (P32238 whole entry I329A): as the sequence (P32238 whole entry R336M) above, with I329A, M336R counted along it
The subject of experiment [19] is Cholecystokinin receptor type A (Homo sapiens), P32238 [UNDEFINED MUTATION]. This is another data set of the same source.
For experiment [20] the test system is unchanged. This is another data set of the same source.
Experiment [21] shares this test system. The source holds these as a separate data set.
For experiment [22] the test system is unchanged. This is another data set of the same source.
Experiment [23] concerns the target Cholecystokinin receptor type A (Homo sapiens, UniProt P32238, M195L). The experiment in a line: Inhibition of CCK-Induced inositol phosphate in Cos-7 cells expressing mutant CCK1R (M195L). In kind it is functional, cell-based. A digest of the protocol: as §2
The target in experiment [24] is Cholecystokinin receptor type A (Homo sapiens, UniProt P32238, I352A). Put plainly: Inhibition of CCK-Induced inositol phosphate in Cos-7 cells expressing mutant CCK1R (I352A). Format: functional, cell-based. The method, boiled down: as §2
Chain of Cholecystokinin receptor type A (Homo sapiens, UniProt P32238, I352A) (P32238 whole entry I352A): as the sequence (P32238 whole entry R336M) above, with M336R, I352A counted along it
Experiment [25] relates to Cholecystokinin receptor type A (Homo sapiens), P32238 [UNDEFINED MUTATION]. This is another data set of the same source.

By IC50 is commonly meant the concentration that inhibits the measured activity by half.

Chain of Cholecystokinin receptor type A (Homo sapiens, UniProt P32238, M195L) (P32238 whole entry M195L): as the sequence (P32238 whole entry R336M) above, with M195L, M336R counted along it
Chain of Cholecystokinin receptor type A (Homo sapiens, UniProt P32238, F107A) (P32238 whole entry F107A): as the sequence (P32238 whole entry R336M) above, with F107A, M336R counted along it
Chain of Cholecystokinin receptor type A (Homo sapiens, UniProt P32238, S342A) (P32238 whole entry S342A): as the sequence (P32238 whole entry R336M) above, with M336R, S342A counted along it
Chain of Cholecystokinin receptor type A (Homo sapiens, UniProt P32238, T117A) (P32238 whole entry T117A): as the sequence (P32238 whole entry R336M) above, with T117A, M336R counted along it

For `CC(C)(C)OC(=O)N[C@@H](Cc1c[nH]c2ccccc12)C(=O)N[C@@H]1CCCN2C(=O)N(Cc3ccccc3)C(=O)C[C@@H]12` [IQM-95333], the half-maximal inhibitory concentration (IC50) in [1] was greater than 10000 nM.

With `CC(C)(C)OC(=O)N[C@@H](Cc1c[nH]c2ccccc12)C(=O)N[C@H]1CCCN2C(=O)N(Cc3ccccc3)C(=O)C[C@@H]12`, the IC50 in experiment [2] worked out at 6020 nM; in experiment [3], 6850 nM; in experiment [4], 20900 nM.

With `CC(C)(C)OC(=O)N[C@@H](Cc1c[nH]c2ccccc12)C(=O)N[C@@H]1CCCN2C(=O)N(c3cccc4ccccc34)C(=O)C[C@@H]12`, the IC50 was determined as 582 nM in experiment [5]; 801 nM in [6]; 3.6 nM in [7]; 8.9 nM in experiment [9]; 7.9 nM in experiment [13]; 26.8 nM in experiment [15]. For the same compound, the IC50 in experiment [2] was greater than 10000 nM; in experiment [3], 2.1 nM; in [16] it was 0.59 nM; in [17] it was 24.9 nM; in experiment [4] it was 8.8 nM; in experiment [18] it was 9.3 nM. For the same compound, the half-inhibitory concentration (IC50) in experiment [23] worked out at 5.2 nM; in [24] it was 227 nM. Moreover, the Fmut in experiment [8] is 0.9; in experiment [10] it was 40.1; in experiment [11], 0.2; in experiment [12] it was 0.5; in [14], 21.2; in experiment [19], 1. Further, the Fmut in experiment [20] came out at 3; in experiment [21], 0.7; in experiment [22], 2; in [25], 90.8.

As to `CC(C)(C)OC(=O)N[C@@H](Cc1c[nH]c2ccccc12)C(=O)N[C@@H]1CCCN2C(=O)N(c3ccccc3)C(=O)C[C@@H]12`, the IC50 in [5] was 4860 nM; in experiment [6], 514 nM; in [7] it was 36.6 nM; in experiment [9] it was 23 nM; in experiment [13], 33.2 nM; in experiment [15] it was 23.3 nM. Also, the IC50 in experiment [2] was greater than 10000 nM; in experiment [3] it was 5.2 nM; in experiment [17], 71.6 nM; in [4], 35.8 nM; in [18] it was 1110 nM; in experiment [23], 35.2 nM. Further, half-maximal inhibition in experiment [24] (IC50) required 2290 nM. Further, the Fmut was 0.7 in experiment [8]; 125 in [10]; 0.4 in experiment [11]; 1.2 in experiment [12]; 65.5 in [14]; 30.8 in experiment [19]. Moreover, the Fmut was found to be 0.7 in [20], 0.8 in experiment [21], 1.9 in experiment [22] and 14.3 in [25].

Take `CC(C)(C)OC(=O)N[C@@H](Cc1c[nH]c2ccccc12)C(=O)N[C@@H]1CCCN2C(S)N(Cc3ccccc3)C(=O)C[C@@H]12` (some centres undefined): the IC50 in experiment [5] was determined as 2060 nM; in experiment [6], 183 nM; in experiment [7] it was 5.7 nM; in experiment [9] it was 11.8 nM; in experiment [13], 27.5 nM; in experiment [15] it was 31.5 nM. The IC50 in experiment [2] was greater than 10000 nM; in [3], 3.8 nM; in experiment [17], 28.4 nM; in [4] it was 7.3 nM; in experiment [18] it was 129 nM; in experiment [23], 5.8 nM. The half-maximal inhibitory concentration (IC50) in experiment [24] was determined as 831 nM. Moreover, the Fmut in [8] was found to be 0.4; in experiment [10] it was 138; in experiment [11], 0.3; in [12], 0.2; in [14], 61.6; in experiment [19], 6.6. In addition, the Fmut was 4.6 in [20], 0.8 in experiment [21], 1.6 in [22] and 24.9 in experiment [25].

Values taken from ChEMBL document CHEMBL1144401, “Combination of molecular modeling, site-directed mutagenesis, and SAR studies to delineate the binding site of pyridopyrimidine antagonists on the human CCK1 receptor” (J Med Chem, 2005).
